For 19 compounds, IC50 and Ki results are on record in ChEMBL document CHEMBL1136815, “Synthesis and in vitro evaluation of novel small molecule inhibitors of bacterial arylamine N-acetyltransferases (NATs)” (Bioorg Med Chem Lett, 2003).

Holding throughout (set-up): species or system Mycolicibacterium smegmatis
The nature of experiment [1]: In vitro inhibition of recombinant Mycobacterium smegmatis Arylamine N-Acetyltransferase (MSNAT) -catalyzed acetylation of isoniazid (INH). Put shortly: (§1)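 Pure recombinant M. smegmatis NAT acetylating isoniazid with acetyl CoA as donor. Acetyl CoA hydrolysis rate followed with 5,5'-dithio-bis(2-nitrobenzoic acid), reading the thio-2-nitrobenzoic acid product spectrophotometrically at 412 nm. Half-maximal inhibitory concentration (IC50) taken from this rate.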

Experiment [2] in a line: In vitro inhibition of recombinant Mycobacterium smegmatis Arylamine N-Acetyltransferase (MSNAT) -catalyzed acetylation of isoniazid (INH); not active. Put shortly: as §1
Experiment [3] in a line: In vitro inhibition of recombinant Mycobacterium smegmatis N-Acetyltransferase (MSNAT) -catalyzed acetylation of isoniazid (INH). The procedure, abridged:
as §1

Experiment [4] is described as follows: Inhibition constant of Mycobacterium smegmatis N-Acetyltransferase (MSNAT) -catalyzed acetylation with respect to isoniazid.

Molecules are shown by their SMILES.

For the compound `C=C(C)CCN1C/C(=C2/SC(=O)NC2=O)c2ccccc2S1(=O)=O`, in experiment [1], the IC50 (usually the concentration that inhibits the measured activity by half) was over 100 µM.
Regarding `O=C1NC(=O)/C(=C2\CN(Cc3ccccc3)S(=O)(=O)c3ccccc32)S1`, in experiment [1], the IC50 was over 100 µM.
For `CN1C/C(=C2/SC(=O)NC2=O)c2ccccc2S1(=O)=O`, in experiment [1], the concentration for half-maximal inhibition (IC50) is over 100 µM.
As for `O=C1CN(Cc2ccc3ccccc3c2)S(=O)(=O)c2ccccc21`, the IC50 result in experiment [2] is on record as “Not Active”.
As to `O=C1NC(=O)/C(=C2\CN(CC3CC3)S(=O)(=O)c3ccccc32)S1`, the IC50 in experiment [1] was over 100 µM.
Take `O=C1CSC(=O)N1` [THIAZOLIDINEDIONE]: the IC50 entry in experiment [2] is reported as “Not Active”.
`O=C1NC(=O)/C(=C2\CN(CCOc3ccccc3)S(=O)(=O)c3ccccc32)S1`: the IC50 in experiment [1] was over 100 µM.
Turning to `O=C1NC(=O)/C(=C2\CN(Cc3ccc(Cl)s3)S(=O)(=O)c3ccccc32)S1`, in experiment [1], the IC50 was 33 µM and the Ki (usually a measure of affinity in units of concentration, obtained from inhibition or displacement) was determined as 26.7 µM.
Consider `O=C1NC(=O)/C(=C2\CN(Cc3ccccn3)S(=O)(=O)c3ccccc32)S1`, for which the IC50 in experiment [1] is over 100 µM.
With `O=C1NC(=O)/C(=C2\CN(Cc3ccc4ccccc4c3)S(=O)(=O)c3ccccc32)S1`, in experiment [3], the IC50 stood at 78 µM. The affinity in experiment [4], expressed as Ki, was 70 µM.
In the case of `O=C1NC(=O)/C(=C2\CN(Cc3ccc(Br)cc3)S(=O)(=O)c3ccccc32)S1`, in experiment [1], the IC50 stood at 65 µM.
On the same count and under the same terms, the same measure for `O=C1NC(=O)/C(=C2\CN(CC3CCCCC3)S(=O)(=O)c3ccccc32)S1`: 205 µM; for `CCC(CC)CN1C/C(=C2/SC(=O)NC2=O)c2ccccc2S1(=O)=O`: 92 µM.
Same read-out and setting: the same measure for `O=C1NC(=O)/C(=C2\CN(CCC3CCCCC3)S(=O)(=O)c3ccccc32)S1`: 82 µM.
Take `O=C1NC(=O)/C(=C2\CN(Cc3ccc(/C=C/c4ccccc4)cc3)S(=O)(=O)c3ccccc32)S1`: in experiment [1], the IC50 stood at 29 µM and the Ki was found to be 14 µM.
Consider `O=C1NC(=O)/C(=C2\CNS(=O)(=O)c3ccccc32)S1`, for which, in experiment [1], the IC50 is over 100 µM.
`O=C1NC(=O)/C(=C2\CN(Cc3ccc(-c4ccccc4)cc3)S(=O)(=O)c3ccccc32)S1`: in experiment [1], the IC50 is 20 µM and the Ki was 14.4 µM.
On to `CCCCCCCCCCN1C/C(=C2/SC(=O)NC2=O)c2ccccc2S1(=O)=O`, for which, in experiment [1], the IC50 came to 22 µM and the Ki turned out to be 14.7 µM.
Regarding `CCCCCCCCN1C/C(=C2/SC(=O)NC2=O)c2ccccc2S1(=O)=O`, in experiment [1], the IC50 stood at 61 µM and the Ki was 43 µM.
